Experimental data collected from several papers.
Each line is one published result; the experiments were not run side by side.
Organism: Severe acute respiratory syndrome coronavirus 2

The inhibition of `CC1=C(C/C=C(\C)CC/C=C(\C)Cc2cccc3ccccc23)C(=O)c2ccccc2C1=O` is reported as 48% (viral replication, inhibitor; VeroE6/TMPRSS2; 100 µM, 72 h).
`O=C(/C=C/c1ccc(O)c(O)c1/C=C/c1ccc(O)c(O)c1)O[C@H](Cc1ccc(O)c(O)c1)C(=O)O` has an inhibition of 0% (cytopathic effect, inhibitor; Vero C1008; 3.125 µM).
For `O=C(Nc1ccccc1F)c1cc2c(=O)n3ccccc3nc2n1Cc1ccccc1`, the inhibition was 96.6% (viral replication; Vero; 10 µM).
With `CCC(CC)COC(=O)[C@H](C)N[P@](=O)(OC[C@H]1O[C@@](C#N)(c2ccc3c(N)ncnn23)[C@H](O)[C@@H]1O)Oc1ccccc1` the inhibition was 20% (viral replication, inhibitor; Vero C1008; 0.8 µM).
For `Cc1ccc(NC(=O)c2cc3c(=O)n4cccc(C)c4nc3n2C)cc1Cl`, the inhibition was 67.4% (viral replication; Vero; 0.1 µM).
`COCC(=O)Nc1c(I)c(C(=O)NCC(O)CO)c(I)c(C(=O)N(C)CC(O)CO)c1I` (centres unmarked) has an inhibition of 2% (viral replication; Vero C1008; 50 µM).
`Oc1c(Br)cc(Cl)c2cccnc12` gave an inhibition of ~103% (viral replication, inhibitor; Vero C1008; 30 µM).
For `O=C(O[C@@H]1Cc2c(O)cc(O)cc2O[C@@H]1c1cc(O)c(O)c(O)c1)c1cc(O)c(O)c(O)c1`, the inhibition was 0% (cytopathic effect, inhibitor; Vero C1008; 6.25 µM).
With `COc1cc(-c2cc3c(c(=O)o2)C[C@]2(O)[C@@]4(C)C(=O)C=CC(C)(C)[C@]4(O)CC[C@@]2(C)O3)cc(OC)c1OC` the inhibition was 101% (viral replication, inhibitor; Calu-3; 50 µM).
`COc1cc(F)cc2c1-c1ccc(F)cc1C21NC(=O)NC1=O` (centres unmarked) gave an inhibition of 52% (viral replication, inhibitor; Vero C1008; 1 µM).
For `Cc1cc(NC(=O)c2cc3c(=O)n4cccc(C)c4nc3n2C)ccc1Br`, the inhibition was 8.19% (viral replication; Vero; 10 nM).
`CC1CCC2c3c(c4ccccc4n3Cc3ccccc3)CCN2C1` (centres unmarked) gave an inhibition of 54.3% (viral replication, inhibitor; Vero C1008; 1 µM).
For `[H]/N=C(/N)SCCCn1cc(C2=C(c3cn(C)c4ccccc34)C(=O)NC2=O)c2ccccc21`, the inhibition was 15% (viral replication; Vero C1008; 50 µM).
The inhibition of `CC1=C(C/C=C(\C)CC/C=C(\C)Cc2ccc(F)cc2)C(=O)c2ccccc2C1=O` is reported as 45% (viral replication, inhibitor; VeroE6/TMPRSS2; 100 µM, 72 h).
With `Oc1c(Cl)cc(Cl)c2cccnc12` the inhibition was 89.8% (viral replication, inhibitor; Vero C1008; 30 µM).
`C=C(C)[C@]12C[C@@H](C)[C@@]34O[C@](Cc5ccccc5)(O[C@@H]1[C@@H]3C=C(COC(=O)Cc1ccc(O)c(OC)c1)C[C@]1(O)C(=O)C(C)=C[C@@H]41)O2` gave an inhibition of 53.2% (viral replication, inhibitor; Vero C1008; 1 µM).
The inhibition of `Cc1cccn2c(=O)c3cc(C(=O)Nc4ccc(N(C)C)cc4)n(C)c3nc12` is reported as 2.51% (viral replication; Vero; 1 nM).
For `OC[C@H]1O[C@@H](O[C@@H]2[C@@H](CO)OC(O)(CO)[C@H]2O)[C@H](O)[C@@H](O)[C@H]1O` (mixture of isomers), the inhibition was 3% (viral replication; Vero C1008; 50 µM).
`COc1ccc(C[C@@H]2c3cc(Oc4cc(C[C@@H]5c6cc(O)c(OC)cc6CCN5C)ccc4O)c(OC)cc3CCN2C)cc1` gave an inhibition of 0% (cytopathic effect; Vero C1008; 3.125 µM).
With `COc1c2ccoc2c(OCC=C(C)C)c2oc(=O)ccc12` the inhibition was 96% (viral replication, inhibitor; Calu-3; 50 µM).
`C=C[C@@](C)(/C=C/c1ccc(O)cc1)CCC=C(C)C` has an inhibition of 0% (cytopathic effect; Vero C1008; 50 µM).
`O=C(NCCN1CCCC1)c1cc(-c2ccc(CN3CCOCC3)cc2)nc2ccc(F)cc12` gave an inhibition of 45.8% (viral replication, inhibitor; Vero C1008; 1 µM).
`Cn1c(C(=O)Nc2ccc3c(c2)OCCO3)cc2c(=O)n3ccccc3nc21` gave an inhibition of 8% (viral replication; Vero; 10 nM).
The inhibition of `CC1=C(/C=C/C(C)=C/C=C/C(C)=C/C(=O)O)C(C)(C)CCC1` is reported as 42.1% (viral replication, inhibitor; Vero C1008; 1 µM).
`CC(C)=CCC[C@](C)(O)[C@H]1CC[C@]2(C)[C@@H]1CC[C@@H]1[C@@]3(C)CCC(=O)C(C)(C)[C@@H]3CC[C@]12C` has an inhibition of 99.5% (viral replication, inhibitor; Calu-3; 50 µM).
The inhibition of `CCCc1nc2ccc(N(CCC)C(=O)c3ccccc3)cc2c(=O)n1Cc1ccc(-c2ccccc2-c2nnn[nH]2)cc1` is reported as 54.3% (viral replication, inhibitor; Vero C1008; 1 µM).
`CC1(C)CCC[C@]2(C)O[C@H]3CC[C@@]4(C)[C@@H](CC[C@]5(C)[C@@H]4CC[C@]4(C)c6c(C(O)C(=O)O)ccc(O)c6C[C@@H]54)[C@]3(C)CC[C@@H]12` (some centres unmarked) gave an inhibition of 0% (viral replication, inhibitor; Calu-3; 50 µM).
The inhibition of `Cn1c(C(=O)Nc2ccc(Cl)cc2)cc2c(=O)n3ccccc3nc21` is reported as 74.7% (viral replication; Vero; 1 µM).
For `CN=c1nc(-c2ccc(OC)c(OC)c2)n(-c2ccc(F)cc2)s1`, the inhibition was 21.5% (viral replication, inhibitor, qPCR; Vero C1008; 50 µM, 24 h).
With `CCC(CC)COC(=O)[C@H](C)N[P@](=O)(OC[C@H]1O[C@@](C#N)(c2ccc3c(N)ncnn23)[C@H](O)[C@@H]1O)Oc1ccccc1` the inhibition was 14.8% (viral replication; Vero; 1 nM).
`NC[C@@H]1O[C@H](O[C@H]2[C@@H](O)[C@H](O[C@@H]3[C@@H](O)[C@H](N)C[C@H](N)[C@H]3O[C@H]3O[C@H](CO)[C@@H](O)[C@H](O)[C@H]3N)O[C@@H]2CO)[C@H](N)[C@@H](O)[C@@H]1O` has an inhibition of 2% (viral replication; Vero C1008; 50 µM).
The inhibition of `CC(C)=CCc1c(O)ccc(C(=O)/C=C/c2ccc(O)cc2)c1O` is reported as 0% (cytopathic effect; Vero C1008; 25 µM).
For `CC(=O)c1cccc(NC(=O)c2cc3c(=O)n4ccccc4nc3n2C)c1`, the inhibition was 43.8% (viral replication; Vero; 10 nM).
With `NS(=O)(=O)c1ccc(N2N=C(C(F)(F)F)CC2c2c[nH]c3cc(Cl)ccc23)cc1` (centres unmarked) the inhibition was 40.9% (viral replication, inhibitor; Vero C1008; 1 µM).
For `CC1=C(C/C=C(\C)CC/C=C(\C)Cc2cccc(C(C)C)c2)C(=O)c2ccccc2C1=O`, the inhibition was 48% (viral replication, inhibitor; VeroE6/TMPRSS2; 100 µM, 72 h).
